Cav3 T inh: inhibitors of human Cav3.2 T-type calcium channel | O95180 | Cav3.2-expressing cells, Fluo-4 calcium fluorescence FDSS; hits give low values | B-score at 10 µM | hit rate 4% among 100,000;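 active means single-dose well whose peak fluorescence ratio is a statistical outlier from its plate by either plate-standardised score or position-corrected B-score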
Ecoli tolC: blocks growth of E. coli BW25113 tolC mutant. OD615. growth inhibition, % at 10 µM (by protocol). hit rate 2.2% among 65,000. AID 573;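 active means growth inhibition at or above a cutoff equal to the mean over every tested compound plus 3 SD, cut at about 60% in these data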;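 further: growth measured after 20 h incubation at 37 °C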
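Signal: optical density read at 615 nm; Assay system: E. coli ΔtolC::kan strain BW25113; Times: 20 h incubation with compound, 37 °C; Dosing: 10 µM final, single dose.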
PostGolgi ctrl: growth of the yeast control strain, post-Golgi counter-screen | inhibition, % at 10 µM | efflux-deficient yeast background strain, growth absorbance A615, 16 h | hit rate 5% among 98,000 | AID 738
Pyk2 oligo antag: Pyk2 (human) oligomerization antagonism; Q14289; Q293 cells, Pyk2 FERM NanoBiT luminescence; hits give low values; z-score (the deposit names both 25 µM and 10 µM); hit rate 0.83% among 99,000; AID 1347419;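 active means Z-score of -3 or lower, scaled per plate to the spread of control and sample wells; inactive means z-score above -3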;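 further: negative z-score means lost luminescence so less FERM oligomerization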
Ecoli WT expand: blocks growth of wild type E. coli BW25113; OD600 absorbance; growth inhibition, % at 100 µM; hit rate 0.15% among 98,000;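 active means growth inhibition above about 50% at one test dose, limit read from the data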;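 further: growth measured after 20 h incubation at 37 °C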
PostGolgi yeast: growth inhibition of a yeast mutant, post-Golgi transport screen; hit rate 0.9% among 98,000; AID 739; inhibition, % at 10 µM; post-Golgi transport phenotypic cell assay;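 further: yeast cells grown in 1536-well plates; yeast grown about 18 h at 30C before absorbance read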
Numbers without * were called inactive; / = not tested or not shown. This is a sample that favours compounds with a hit; in the whole collection about 8.7% have one here. Unless noted, no stated cut-off is given here; in the data, active means inhibition above about 30%; inactive means the rest.

SMILES	Cav3 T inh	Ecoli tolC	PostGolgi ctrl	Pyk2 oligo antag	Ecoli WT expand	PostGolgi yeast
CCC(=O)c1cn(Cc2ccccc2C#N)c2ccccc12	-1.89	17.2	30.8*	-1.64	2.0	6.6
Cc1ccccc1C1=NCC(=O)N(CC(=O)N2CCCCC2)c2sc(C)c(C)c21	/	/	2.3	-0.3	5.0	17.7
CCc1cc2c(N3CCN(C)CC3)ncnc2s1	1.26	/	/	0.36	/	/
C=CCn1c(O)c(C=Nc2ccc(N(CC)CC)cc2)c(=O)[nH]c1=O	0.443	9.2	-1.1	-0.78	-6.0	-5.7
CC/C(=C\C=C\[C@@H]1C=C[C@@H]2CCC[C@H]2[C@@H]1C(=O)c1ccc[nH]1)[C@@H]1O[C@@H]([C@@H](C)C(=O)O)CC[C@@H]1C	-8.53*	/	/	/	/	/
Cc1ccc2c(c1)CC1(CN2C)C(=O)NC(=O)N(CCc2ccccc2)C1=O (configuration not stated)	-2.8	/	37.0*	0.34	-3.0	9.3
COC(=O)C1=C(c2cc3ccccc3s2)C[C@@H]2CC[C@H]1N2C(=O)N1CCC(C)CC1	-1.35	/	/	/	/	/
O=S(=O)(c1ccccc1)N1CN2CCN(C2)C1	-0.00981	-18.4	21.7	0.57	3.0	2.4
Cc1sc2ncn(CC(=O)NCC(=O)N3CCC4(CC3)OCCO4)c(=O)c2c1C	-1.23	-3.8	-6.0	0.6	4.0	3.7

Screening data (PubChem BioAssay)
